The results in this text go back to PubChem BioAssay AID434971 (Sanford-Burnham Center for Chemical Genomics, 2010).

About 510 (4.6%) of roughly 11,000 compounds were called active. This excerpt belongs to a sample that is enriched for actives. A number with no mark means an inactive call.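 Rule for the calls: active = inhibition of at least 40% at 10 µM in either of the two replicates; inactive = the rest.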

The assay relates to intestinal alkaline phosphatase [Mus musculus]. As to the kind of experiment: mouse intestinal phosphatase enzyme inhibition – biochemical, luminescence, single concentration, confirmation (AID 434971).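 Note: plate controls were DMSO wells with enzyme for no effect and buffer wells lacking enzyme for full effect.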 The following applies: purified mouse IAP, CDP-Star luminescence, 30 min; at 10 µM; hits give high values. The procedure, abridged: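 System: mouse IAP enzyme; Medium: DEA buffer, ZnCl2, MgCl2; Probe or stimulus: CDP-Star; Doses: compound in DMSO; Incubation: 30 min, room temperature; Signal: luminescence from CDP-Star dephosphorylation; Control set: enzyme-free wells as negative control.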
For the molecule `O=C1NC(=O)N(Cc2ccco2)C(=O)/C1=C\c1ccc(-c2ccc(F)cc2)o1`, the inhibition was 83.5% (active).

As to `Cc1cc(C)cc(NC(=S)NC2CC3CCCC(C2)N3Cc2cccs2)c1` (centres undefined), the inhibition was -150%.

`COc1ccc(N2C(=O)/C(=C/c3ccco3)C(=O)NC2=S)cc1`: the inhibition was 43.2% (active).

With `O=C1NC(=O)N(Cc2ccco2)C(=O)/C1=C\c1cccn1CCOc1ccccc1`, the inhibition was 50.6% (active).
